In publication PMC10759213 (RSC Advances, 2024):
Like-named read-outs stand apart in the source and are kept apart here.

Assays:
[1] = target: urease (Canavalia ensiformis, UniProt P07374); experiment: In vitro urease inhibition assay; type: biochemical
[2] = DPPH radical scavenging antioxidant assay; settings: for Antioxidant activity % Inhibition ± SD: DPPH 300 μM, 37 °C, 30 minutes; for Antioxidant activity EC50: concentration required to scavenge 50% of DPPH; for Antioxidant activity (in words): DPPH
How it was run: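 Test sample mixed with ethanolic DPPH radical solution (300 μM before mixing), incubated at 37 °C for 30 min, and absorbance read at 515 nm. Percent radical inhibition was calculated against a DMSO negative control, with ascorbic acid as the standard. EC50 is the sample concentration (μg ml−1) needed to scavenge 50% of DPPH.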

Chain of urease (P07374 whole entry, looked up): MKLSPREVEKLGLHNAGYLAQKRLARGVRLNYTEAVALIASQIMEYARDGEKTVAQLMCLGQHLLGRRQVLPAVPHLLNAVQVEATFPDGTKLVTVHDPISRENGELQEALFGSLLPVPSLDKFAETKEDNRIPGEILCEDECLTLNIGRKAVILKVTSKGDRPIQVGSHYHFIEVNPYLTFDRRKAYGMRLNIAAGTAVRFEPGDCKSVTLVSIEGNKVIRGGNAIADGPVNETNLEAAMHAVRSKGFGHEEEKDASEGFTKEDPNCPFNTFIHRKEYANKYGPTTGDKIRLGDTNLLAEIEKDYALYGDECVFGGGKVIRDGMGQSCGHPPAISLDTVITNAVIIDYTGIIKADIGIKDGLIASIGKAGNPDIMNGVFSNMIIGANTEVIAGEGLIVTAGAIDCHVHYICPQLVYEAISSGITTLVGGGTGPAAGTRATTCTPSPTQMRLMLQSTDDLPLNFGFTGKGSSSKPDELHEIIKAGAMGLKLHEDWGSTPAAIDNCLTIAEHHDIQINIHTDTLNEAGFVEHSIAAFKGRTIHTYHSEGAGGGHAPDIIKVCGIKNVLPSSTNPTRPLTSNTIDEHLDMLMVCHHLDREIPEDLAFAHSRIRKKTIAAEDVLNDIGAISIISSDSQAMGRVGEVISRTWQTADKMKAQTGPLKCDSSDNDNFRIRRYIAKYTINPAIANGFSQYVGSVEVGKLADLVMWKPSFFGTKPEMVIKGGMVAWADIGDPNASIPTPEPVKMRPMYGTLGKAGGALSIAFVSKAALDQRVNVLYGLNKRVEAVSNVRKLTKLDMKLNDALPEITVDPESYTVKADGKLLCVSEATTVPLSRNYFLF

IC50 ([1]; read-out: Urease inhibition IC50 ± SD, indophenol method, 15 min at 30 °C, pH 8.2, triplicate)	Antioxidant activity EC50 [2]	IC50 [1]	Structure (SMILES)	Antioxidant activity % Inhibition ± SD [2]	Antioxidant activity (in words) [2]
37 µM	–	–	CC(=O)NO [Acetohydroxamic acid, reference compound]	–	–
–	8.3 µg/mL	–	O=C1O[C@H]([C@@H](O)CO)C(O)=C1O [Ascorbic acid, reference compound]	80%	–
–	37.5 µg/mL	92.3 ± 0.2 µM	c1ccc2cc3[nH]c(-c4c[nH]c5ccccc45)nc3cc2c1 [Compound 1, 2-(1H-Indol-3-yl)-1H-naphtho[2,3-d]imidazole]	71.1 ± 0.01%	excellent antioxidant activity
–	–	73.5 ± 0.65 µM	CCOc1ccc(-c2nc3cc4ccccc4cc3[nH]2)cc1OC [Compound 2, 2-(4-Ethoxy-3-methoxyphenyl)-1H-naphtho[2,3-d]imidazole]	43 ± 0.01%	–
–	75 µg/mL	56.3 ± 0.78 µM	COc1cc(-c2nc3cc4ccccc4cc3[nH]2)ccc1OC(C)=O [Compound 3, 2-Methoxy-4-(1H-naphtho[2,3-d]imidazol-2-yl)phenyl acetate]	67.4 ± 0.01%	excellent antioxidant activity
–	–	34.2 ± 0.72 µM	Oc1ccc(Cl)cc1-c1nc2cc3ccccc3cc2[nH]1 [Compound 4, 4-Chloro-2-(1H-naphtho[2,3-d]imidazol-2yl)phenol]	29 ± 0.01%	–
–	–	–	COc1cc(-c2nc3cc4ccccc4cc3[nH]2)cc(OC)c1O [Compound 5, 2,6-Dimethoxy-4-(1H-naphtho[2,3-d]imidazol-2-yl)phenol]	12 ± 0.01%	–
–	37.5 µg/mL	–	COc1ccc(-c2nc3cc4ccccc4cc3[nH]2)cc1O [Compound 6, 2-Methoxy-5-(1H-naphtho[2,3-d]imidazol-2-yl) phenol]	71 ± 0.01%	excellent antioxidant activity
–	100 µg/mL	–	CCOc1cc(-c2nc3cc4ccccc4cc3[nH]2)ccc1OC [Compound 7, 2-(3-Ethoxy-4-methoxyphenyl)-1H-naphtho[2,3-d]imidazole]	57.8 ± 0.01%	–
–	–	86.4 ± 0.78 µM	c1csc(-c2nc3cc4ccccc4cc3[nH]2)c1 [Compound 8, 2-(Thiophen-2-yl)-1H-naphtho[2,3-d]imidazole]	32 ± 0.01%	–
–	100 µg/mL	67.14 ± 0.67 µM	COc1ccc(-c2nc3cc4ccccc4cc3[nH]2)cc1OC [Compound 9, 2-(3,4-Dimethoxyphenyl)-1H-naphtho[2,3-d]imidazole]	57.8 ± 0.02%	–
–	100 µg/mL	–	Oc1ccc(-c2nc3cc4ccccc4cc3[nH]2)c(O)c1O [Compound 10, 4-(1H-Naphtho[2,3-d]imidazol-2-yl)benzene-1,2,3-triol]	57.9 ± 0.02%	–
–	37.5 µg/mL	42.4 ± 0.65 µM	COc1ccc(Br)c(-c2nc3cc4ccccc4cc3[nH]2)c1O [Compound 11, 3-Bromo-6-methoxy-2-(1H-naphtho[2,3-d]imidazol-2-yl)phenol]	71.1 ± 0.01%	excellent antioxidant activity
–	–	–	c1ccc(-c2nc3cc4ccccc4cc3[nH]2)cc1 [Compound 12, 2-Phenyl-1H-naphtho[2,3-d]imidazole]	43 ± 0.01%	–
–	100 µg/mL	–	COc1cc(-c2nc3cc4ccccc4cc3[nH]2)c(OC)cc1Br [Compound 13, 2-(4-Bromo-2,5-dimethoxyphenyl)-1H-naphtho[2,3-d]imidazole]	57.7 ± 0.01%	–
–	–	–	Fc1cc(Br)ccc1-c1nc2cc3ccccc3cc2[nH]1 [Compound 14, 2-(4-Bromo-2-fluorophenyl)-1H-naphtho[2,3-d]imidazole]	23 ± 0.01%	–
–	75 µg/mL	–	Brc1cccc(-c2nc3cc4ccccc4cc3[nH]2)c1 [Compound 15, 2-(3-Bromophenyl)-1H-naphtho[2,3-d]imidazole]	69.3 ± 0.01%	excellent antioxidant activity
